Measured values from ChEMBL document CHEMBL1157304, “Sesquiterpene lactones from Inula britannica and their cytotoxic and apoptotic effects on human cancer cell lines” (J Nat Prod, 2006).

Columns and labels:
COLO 205 [1] = assay: Induction of apoptosis in human COLO205 cells at 10 uM after 24 hrs by FACS; format: functional
Outline: (§1)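 2 × 10^5 cells plated in 60 mm dishes and incubated 24 h, then treated for 24 h with compound in DMSO. Cells harvested, washed in PBS and fixed overnight in ice-cold ethanol at −20 °C. Pellets held 30 min at 37 °C in 0.5% Triton X-100/PBS with 0.5 μg/mL RNase. Propidium iodide (50 μg/mL) added, 30 min on ice. Sub-G1 fraction read by FACScan flow cytometry. n=3, mean ± SE.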

COLO 205 [2] = assay: Induction of apoptosis in human COLO205 cells at 25 uM after 24 hrs by FACS; format: functional; outline: as §1
AGS [3] = assay: Induction of apoptosis in human AGS cells at 10 uM after 24 hrs by FACS; format: functional; outline: as §1
AGS [4] = assay: Cytotoxicity against human AGS cells after 24 hrs by trypan blue exclusion assay; format: functional, cell-based
Outline: (§2)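 Cells grown at 37 °C, 5% CO2; RPMI for COLO 205, HT-29 and HL-60, DMEM/F12 for AGS, each with 10% heat-inactivated FBS, penicillin/streptomycin and 2 mM L-glutamine. Compounds in DMSO (vehicle control 0.01% DMSO) tested at 5–100 μM for 24 h. Cells diluted 1:1 with 0.5% trypan blue. Unstained cells counted by hemocytometer and expressed as % viable. Three samples per group, mean ± SE.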

COLO 205 [5] = assay: Induction of apoptosis in human COLO205 cells at 5 uM after 24 hrs by FACS; format: functional; outline: as §1
HT-29 [6] = assay: Induction of apoptosis in human HT29 cells at 10 uM after 24 hrs by FACS; format: functional; outline: as §1
COLO 205 [7] = assay: Induction of apoptosis in human COLO205 cells at 100 uM after 24 hrs by FACS; format: functional; outline: as §1
HT-29 [8] = assay: Induction of apoptosis in human HT29 cells at 25 uM after 24 hrs by FACS; format: functional; outline: as §1
HT-29 [9] = assay: Induction of apoptosis in human HT29 cells at 50 uM after 24 hrs by FACS; format: functional; outline: as §1
HL-60 [10] = assay: Cytotoxicity against human HL60 cells after 24 hrs by trypan blue exclusion assay; format: functional, cell-based; conditions: HL-60, 24 h; outline: as §2
AGS [11] = assay: Induction of apoptosis in human AGS cells at 5 uM after 24 hrs by FACS; format: functional; outline: as §1
HL-60 [12] = assay: Induction of apoptosis in human HL60 cells at 100 uM after 24 hrs by FACS; format: functional; outline: as §1
HT-29 [13] = assay: Induction of apoptosis in human HT29 cells at 100 uM after 24 hrs by FACS; format: functional; outline: as §1
AGS [14] = assay: Induction of apoptosis in human AGS cells at 50 uM after 24 hrs by FACS; format: functional; outline: as §1
HL-60 [15] = assay: Induction of apoptosis in human HL60 cells at 50 uM after 24 hrs by FACS; format: functional; outline: as §1
HL-60 [16] = assay: Induction of apoptosis in human HL60 cells at 25 uM after 24 hrs by FACS; format: functional; outline: as §1
AGS [17] = assay: Induction of apoptosis in human AGS cells at 25 uM after 24 hrs by FACS; format: functional; outline: as §1
HL-60 [18] = assay: Induction of apoptosis in human HL60 cells at 10 uM after 24 hrs by FACS; format: functional; outline: as §1
HT-29 [19] = assay: Induction of apoptosis in human HT29 cells at 5 uM after 24 hrs by FACS; format: functional; outline: as §1
HL-60 [20] = assay: Induction of apoptosis in human HL60 cells at 5 uM after 24 hrs by FACS; format: functional; outline: as §1
HT-29 [21] = assay: Cytotoxicity against human HT29 cells after 24 hrs by trypan blue exclusion assay; format: functional, cell-based; conditions: HT-29, 24 h; outline: as §2
COLO 205 [22] = assay: Induction of apoptosis in human COLO205 cells at 50 uM after 24 hrs by FACS; format: functional; outline: as §1
AGS [23] = assay: Induction of apoptosis in human AGS cells at 100 uM after 24 hrs by FACS; format: functional; outline: as §1
COLO 205 [24] = assay: Cytotoxicity against human COLO205 cells after 24 hrs by trypan blue exclusion assay; format: functional, cell-based; conditions: COLO 205, 24 h; outline: as §2

Compound	Activity (COLO 205 [1])	Activity (COLO 205 [2])	Activity (AGS [3])	IC50 (AGS [4])	Activity (COLO 205 [5])	Activity (HT-29 [6])	Activity (COLO 205 [7])	Activity (HT-29 [8])	Activity (HT-29 [9])	IC50 (HL-60 [10])	Activity (AGS [11])	Activity (HL-60 [12])	Activity (HT-29 [13])	Activity (AGS [14])	Activity (HL-60 [15])	Activity (HL-60 [16])	Activity (AGS [17])	Activity (HL-60 [18])	Activity (HT-29 [19])	Activity (HL-60 [20])	further results
C=C1C(=O)O[C@@H]2CC(C)=C([C@@H](C)CCCOC(C)=O)[C@H](O)[C@H]12	11.32%	16.48%	17.28%	> 100 µM	13.44%	6.81%	35.79%	11.68%	9.26%	> 100 µM	15.37%	22.19%	14.87%	14.84%	5.69%	4.37%	14.666%	7.26%	5.36%	4.05%	IC50 (HT-29 [21]): 96 µM; Activity (COLO 205 [22]): 16.59%; Activity (AGS [23]): 18.85%; IC50 (COLO 205 [24]): > 100 µM
C=C1C(=O)O[C@@H]2CC(C)=C([C@@H](C)CCCO)[C@H](OC(=O)C(C)CC)[C@H]12 (stereo partly drawn)	5.86%	15.2%	11.38%	31.3 µM	5.33%	3.68%	36.24%	3.93%	5.16%	47.1 µM	10.89%	27.05%	6.4%	28.48%	28.6%	10.53%	17.76%	5.36%	4.24%	6.41%	IC50 (HT-29 [21]): 48.1 µM; Activity (COLO 205 [22]): 27.21%; Activity (AGS [23]): 27.1%; IC50 (COLO 205 [24]): 58.7 µM
C=C1C(=O)O[C@@H]2CC(C)=C([C@@H](C)CCCOC(C)=O)[C@H](OC(C)=O)[C@H]12	8.69%	26.95%	5.79%	66.4 µM	6.94%	11.15%	17.82%	11.5%	13.08%	35.3 µM	7.49%	22.24%	20.88%	10.79%	27.02%	21.13%	11.29%	8.67%	11.19%	6.14%	IC50 (HT-29 [21]): 76.6 µM; Activity (COLO 205 [22]): 15.44%; Activity (AGS [23]): 8.12%; IC50 (COLO 205 [24]): 56.7 µM
C=C1C(=O)O[C@H]2/C=C(\C)CC/C=C(\C)C[C@H](OC(C)=O)[C@@H]12 [ACETYL NEOBRITANNILACTONE B]	34.72%	76.87%	7.87%	5.4 µM	15.47%	47.56%	98.66%	69.7%	81.43%	16.2 µM	6.16%	98.05%	82.47%	13.64%	97.74%	95.17%	9.89%	39.71%	20.38%	22.93%	IC50 (HT-29 [21]): 57 µM; Activity (COLO 205 [22]): 96.92%; Activity (AGS [23]): 43.11%; IC50 (COLO 205 [24]): 14.7 µM
C=C1C(=O)O[C@@H]2CC(C)=C([C@@H](C)CCCO)[C@H](O)[C@H]12 [BRITANNILACTONE]	12.28%	12.79%	10.37%	> 100 µM	11.9%	6.16%	28.31%	6.49%	6.59%	> 100 µM	7.93%	12.83%	7.55%	8.97%	8.01%	5.24%	10.16%	5.64%	5.75%	7.22%	IC50 (HT-29 [21]): > 100 µM; Activity (COLO 205 [22]): 15.54%; Activity (AGS [23]): 10.37%; IC50 (COLO 205 [24]): > 100 µM
CC(=O)OCCC[C@H](C)C1=C[C@@H]2[C@H](C)C(=O)O[C@@H]2C[C@@]1(C)O [NEOBRITANNILACTONE A]	6.51%	4.28%	9.83%	> 100 µM	4.08%	4.24%	25.5%	5.17%	4.09%	85.8 µM	9.23%	16.31%	7.73%	9.41%	6.63%	6.19%	10.57%	6.31%	3.94%	6.68%	IC50 (HT-29 [21]): > 100 µM; Activity (COLO 205 [22]): 5.44%; Activity (AGS [23]): 9.81%; IC50 (COLO 205 [24]): 97.9 µM
C=C1C(=O)O[C@H]2/C=C(\C)CC/C=C(\C)C[C@H](O)[C@@H]12 [NEOBRITANNILACTONE B]	14.12%	41.62%	8.66%	21.4 µM	10.73%	24.46%	96.81%	66.54%	82.27%	27.4 µM	9.55%	98.29%	87.02%	15.95%	96.94%	77.57%	11.78%	21.93%	13.58%	9.82%	IC50 (HT-29 [21]): 56.1 µM; Activity (COLO 205 [22]): 89.11%; Activity (AGS [23]): 19.22%; IC50 (COLO 205 [24]): 14.3 µM
